ChEMBL document CHEMBL1133148 (Bioorg Med Chem Lett, 2000)
One block for each compound: values may come before it.

What was measured:
Mu-type opioid receptor [1] = biological target: T1, Mu-type opioid receptor (Rattus norvegicus, UniProt P33535); experiment: Concentration required for inhibition of [3H]DAMGO binding to Opioid receptor mu 1 in rat brain membranes; type: cell membranes
Method in brief: (§1)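 Rat brain minus cerebellum, homogenised in 0.32 M sucrose and spun. The membrane pellet was preincubated 1 h at room temperature in Tris pH 7.5/NaCl to strip endogenous opioids. Filtration, scintillation counting.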

Mu-type opioid receptor [2] = biological target: T1, Mu-type opioid receptor; experiment: Binding affinity towards Opioid receptor mu 1; method in brief: as §1

T1 sequence (P33535 whole entry): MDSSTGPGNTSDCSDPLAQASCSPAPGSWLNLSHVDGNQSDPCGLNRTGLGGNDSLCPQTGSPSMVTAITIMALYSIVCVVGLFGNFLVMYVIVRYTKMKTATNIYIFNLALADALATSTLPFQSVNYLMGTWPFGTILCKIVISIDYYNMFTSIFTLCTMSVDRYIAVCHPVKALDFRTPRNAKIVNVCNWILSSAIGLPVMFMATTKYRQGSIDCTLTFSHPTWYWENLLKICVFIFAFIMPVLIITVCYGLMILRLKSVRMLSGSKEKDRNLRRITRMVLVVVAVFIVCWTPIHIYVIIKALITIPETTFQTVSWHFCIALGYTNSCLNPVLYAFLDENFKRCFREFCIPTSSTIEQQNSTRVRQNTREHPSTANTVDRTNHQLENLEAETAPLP

SMILES: NC(=O)[C@H](Cc1ccccc1)NC(=O)[C@H](Cc1c[nH]c2ccccc12)NC(=O)C[C@H]1CCCN1C(=O)[C@@H](N)Cc1ccc(O)cc1
IC50 (Mu-type opioid receptor [1]): 1.8 nM
Ki (Mu-type opioid receptor [2]): 0.33 nM

Ki (Mu-type opioid receptor [2]): > 1000 nM
SMILES: NC(=O)[C@H](Cc1ccccc1)NC(=O)[C@H](Cc1c[nH]c2ccccc12)NC(=O)[C@@H]1CCCN1C(=O)CC(N)c1ccc(O)cc1 (stereo partly drawn)

SMILES: NC(=O)[C@H](Cc1ccccc1)NC(=O)[C@H](Cc1c[nH]c2ccccc12)NC(=O)C[C@@H]1CCCN1C(=O)[C@@H](N)Cc1ccc(O)cc1
IC50 (Mu-type opioid receptor [1]): 72 nM
Ki (Mu-type opioid receptor [2]): 10.4 nM

SMILES: NC(=O)CC(NC(=O)[C@H](Cc1c[nH]c2ccccc12)NC(=O)[C@@H]1CCCN1C(=O)[C@@H](N)Cc1ccc(O)cc1)c1ccccc1 (stereo partly drawn)
IC50 (Mu-type opioid receptor [1]): 680 nM
Ki (Mu-type opioid receptor [2]): 908 nM

SMILES: NC(=O)[C@H](Cc1ccccc1)NC(=O)CC(NC(=O)[C@@H]1CCCN1C(=O)C(N)Cc1ccc(O)cc1)c1c[nH]c2ccccc12 (single isomer, unassigned)
Ki (Mu-type opioid receptor [2]): > 1000 nM
